Source: ChEMBL document CHEMBL3580605, “Melampodium leucanthum, a source of cytotoxic sesquiterpenes with antimitotic activities” (J Nat Prod, 2015)
pIC50: −log10 of the molar value. Calls of active or inactive are those of the source. No cut-off for these calls is given here.

Columns and labels:
DU-145 [1] = assay: Growth inhibition of human DU145 cells by sulforhodamine B assay; type: functional, cell-based
Method in brief: (§1)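 SRB assay. DU 145 cells were grown in IMEM with 10% FBS and gentamicin, PC-3 in RPMI 1640 with 10% FBS and gentamicin, and HeLa in BME with 10% FBS and gentamicin. Cytotoxicity was read as a fall in cell density below the density at the time of drug addition. Each concentration was tested in triplicate, n = 2–9 independent experiments. IC50 is the concentration giving 50% inhibition of proliferation versus vehicle control, interpolated from a 4-parameter nonlinear regression; mean ± SE.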

DU-145 [2] = assay: Selectivity index, ratio of IC50 for human PC3 cells to IC50 for human DU145 cells; type: functional
Method in brief: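 Ratio of SRB IC50 values from PC-3 and DU 145 prostate cells, each measured by 4-parameter nonlinear regression of triplicate concentration-response data.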

PC-3 [3] = assay: Growth inhibition of human PC3 cells by sulforhodamine B assay; type: functional, cell-based; method in brief: as §1
SK-OV-3 [4] = assay: Resistance index, ratio of IC50 for human SKOV3-MDR1-M6/6 cells to IC50 for human SKOV3 cells; type: functional
Method in brief: (§2)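 Isogenic ovarian pair: parental SK-OV-3 and its Pgp-expressing single-cell clone SK-OV-3/MDR-1-M6/6, tested by SRB assay. IC50 is interpolated from a 4-parameter nonlinear regression against vehicle control. Rr = IC50 in M6/6 divided by IC50 in SK-OV-3.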

PC-3 [5] = assay: Induction of monopolar mitotic spindles in human PC3 cells at 25 uM incubated for 18 hrs by indirect immunofluorescence microscopy; type: functional, cell-based
Method in brief: (§3)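 Cells adhered overnight on glass coverslips, then were treated for 18 h. They were fixed in cold methanol (4 °C, 5 min) and blocked with 10% bovine calf serum for 20 min. Stained with monoclonal anti-β-tubulin (1:400, 2 h, 37 °C), then FITC anti-mouse IgG (1:200, 1 h, 37 °C), and 0.1 µg/mL DAPI. Spindles scored by indirect immunofluorescence; BI2536 at 100 nM served as positive control.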

DU-145 [6] = assay: Induction of apoptosis in human DU145 cells assessed as increase in PARP cleavage at 10 uM after 24 hrs by immunoblotting method; type: functional, cell-based
Method in brief: (§4)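 HeLa and DU 145 cells were given vehicle, BI2536 (100 nM) or test compounds (10 µM) for 24 h. Lysed with protease inhibitors; equal protein run on SDS-PAGE, transferred to PVDF, and probed for cleaved PARP (1:1000) with actin as loading control; ECL detection.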

HeLa [7] = assay: Induction of apoptosis in human HeLa cells assessed as increase in PARP cleavage at 10 uM after 24 hrs by immunoblotting method; type: functional, cell-based; method in brief: as §4
DU-145 [8] = assay: Inhibition of colony formation of human DU145 cells at 5 to 20 uM incubated for 4 hrs followed by drug wash-out and measured after 9 days post drug wash-out by crystal violet staining based clonogenic assay; type: functional, cell-based
Method in brief: (§5)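 300 DU 145 cells were allowed to adhere, then exposed to vehicle (0.5% DMSO final) or compound for 4 h. Washed with DPBS and regrown in fresh medium. Fixed and stained with 0.5% crystal violet in 10% methanol; colonies counted. Legend states 9 days, methods 14 days. One-way ANOVA with Dunnett's post-hoc test; n = 2–9 experiments.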

A10 = assay: Growth inhibition of rat A10 cells by sulforhodamine B assay; type: cell-based
SK-OV-3 [9] = assay: Growth inhibition of human SKOV3-MDR1-M6/6 cells by sulforhodamine B assay; type: functional, cell-based; method in brief: as §2
SK-OV-3 [10] = assay: Growth inhibition of human SKOV3 cells by sulforhodamine B assay; type: functional, cell-based; method in brief: as §2
[11] = biological target: Serine/threonine-protein kinase PLK1 (Homo sapiens) (UniProt P53350); assay: Inhibition of PLK1 Thr210 phosphorylation in human DU145 cells at 10 uM by immunoblotting method; type: cell-based; conditions: DU-145
Serine/threonine-protein kinase PLK1 (Homo sapiens), sequence (P53350 whole entry): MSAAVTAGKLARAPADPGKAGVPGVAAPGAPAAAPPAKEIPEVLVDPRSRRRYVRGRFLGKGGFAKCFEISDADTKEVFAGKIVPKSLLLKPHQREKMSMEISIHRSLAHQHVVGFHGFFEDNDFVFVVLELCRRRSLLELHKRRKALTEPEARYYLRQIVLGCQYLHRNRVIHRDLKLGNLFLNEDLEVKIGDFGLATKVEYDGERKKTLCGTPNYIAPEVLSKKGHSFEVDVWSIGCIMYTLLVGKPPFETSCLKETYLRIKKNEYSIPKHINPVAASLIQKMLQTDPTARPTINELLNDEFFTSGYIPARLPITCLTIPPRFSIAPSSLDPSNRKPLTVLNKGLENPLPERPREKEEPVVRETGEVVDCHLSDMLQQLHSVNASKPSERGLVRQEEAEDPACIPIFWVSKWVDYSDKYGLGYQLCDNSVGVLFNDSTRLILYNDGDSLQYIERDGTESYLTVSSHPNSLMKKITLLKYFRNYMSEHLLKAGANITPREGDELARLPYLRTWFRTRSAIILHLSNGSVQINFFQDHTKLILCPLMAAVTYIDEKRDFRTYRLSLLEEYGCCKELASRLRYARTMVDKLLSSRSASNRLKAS
Method in brief: (§6)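 HeLa and DU 145 cells were given vehicle, 100 nM BI 2536 or 10 µM test compounds. Lysed and immunoblotted for total PLK1 and phospho-Thr210-PLK1.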

HeLa [12] = assay: Induction of aberrant bipolar mitotic spindles in human HeLa cells at 25 uM incubated for 18 hrs by indirect immunofluorescence microscopy; type: functional, cell-based; method in brief: as §3
Tubulin (Sus scrofa) [13] = biological target: T1, Tubulin (Sus scrofa) (UniProt P02554+P02550); assay: Inhibition of porcine tubulin polymerization at 10 uM incubated for 1 hr by turbidimetry; type: protein assay
T1 sequence (P02550 whole entry, looked up): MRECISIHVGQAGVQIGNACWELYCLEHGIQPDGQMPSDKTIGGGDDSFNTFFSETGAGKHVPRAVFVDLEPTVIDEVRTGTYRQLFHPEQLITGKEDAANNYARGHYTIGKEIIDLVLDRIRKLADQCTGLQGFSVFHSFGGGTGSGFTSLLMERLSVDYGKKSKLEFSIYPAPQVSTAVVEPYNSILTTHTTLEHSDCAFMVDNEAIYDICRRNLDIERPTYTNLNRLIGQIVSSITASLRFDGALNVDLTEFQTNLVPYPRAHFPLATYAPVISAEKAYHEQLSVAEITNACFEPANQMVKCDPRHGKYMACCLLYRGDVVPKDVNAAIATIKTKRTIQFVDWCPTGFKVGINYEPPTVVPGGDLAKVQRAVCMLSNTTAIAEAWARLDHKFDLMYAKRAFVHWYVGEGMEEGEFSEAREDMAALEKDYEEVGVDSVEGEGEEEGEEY
T1 sequence (P02554 whole entry, looked up): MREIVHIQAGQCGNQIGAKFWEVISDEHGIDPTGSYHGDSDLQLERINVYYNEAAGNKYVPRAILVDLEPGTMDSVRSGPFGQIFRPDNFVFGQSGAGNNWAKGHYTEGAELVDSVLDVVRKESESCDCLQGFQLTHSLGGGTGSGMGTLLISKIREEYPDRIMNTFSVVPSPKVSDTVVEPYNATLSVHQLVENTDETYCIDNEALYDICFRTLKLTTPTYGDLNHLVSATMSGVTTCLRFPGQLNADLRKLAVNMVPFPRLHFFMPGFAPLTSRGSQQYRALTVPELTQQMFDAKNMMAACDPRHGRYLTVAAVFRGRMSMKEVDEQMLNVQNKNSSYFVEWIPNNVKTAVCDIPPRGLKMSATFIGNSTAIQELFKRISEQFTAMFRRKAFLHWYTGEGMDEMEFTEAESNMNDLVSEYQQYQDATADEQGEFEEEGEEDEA

HeLa [14] = assay: Inhibition of PLK1 protein accumulation in human HeLa cells at 10 uM by immunoblotting method; type: functional, cell-based; method in brief: as §6
[15] = biological target: Serine/threonine-protein kinase PLK1 (Homo sapiens) (UniProt P53350); assay: Inhibition of PLK1 Thr210 phosphorylation in human HeLa cells at 10 uM by immunoblotting method; type: cell-based; method in brief: as §6
PC-3 [16] = assay: Induction of aberrant bipolar mitotic spindles in human PC3 cells at 25 uM incubated for 18 hrs by indirect immunofluorescence microscopy; type: functional, cell-based; method in brief: as §3
DU-145 [17] = assay: Inhibition of PLK1 protein accumulation in human DU145 cells at 10 uM by immunoblotting method; type: functional, cell-based; method in brief: as §6
HeLa [18] = assay: Induction of monopolar mitotic spindles in human HeLa cells at 25 uM incubated for 18 hrs by indirect immunofluorescence microscopy; type: functional, cell-based; method in brief: as §3
DU-145 [19] = assay: Inhibition of colony formation of human DU145 cells incubated for 4 hrs followed by drug wash-out and measured after 14 days post drug wash-out by crystal violet staining based clonogenic assay; type: functional, cell-based; method in brief: as §5
HeLa [20] = assay: Growth inhibition of human HeLa cells by sulforhodamine B assay; type: functional, cell-based; method in brief: as §1
HeLa [21] = assay: Inhibition of PLK1 protein accumulation in human HeLa cells at 100 nM by immunoblotting method; type: functional, cell-based; method in brief: as §6
DU-145 [22] = assay: Inhibition of PLK1 protein accumulation in human DU145 cells at 100 nM by immunoblotting method; type: functional, cell-based; method in brief: as §6
DU-145 [23] = assay: Induction of apoptosis in human DU145 cells assessed as increase in PARP cleavage at 100 nM after 24 hrs by immunoblotting method; type: functional, cell-based; method in brief: as §4
HeLa [24] = assay: Induction of monopolar mitotic spindles in human HeLa cells at 100 nM incubated for 18 hrs by indirect immunofluorescence microscopy; type: functional, cell-based; method in brief: as §3
PC-3 [25] = assay: Induction of monopolar mitotic spindles in human PC3 cells at 100 nM incubated for 18 hrs by indirect immunofluorescence microscopy; type: functional, cell-based; method in brief: as §3
HeLa [26] = assay: Induction of apoptosis in human HeLa cells assessed as increase in PARP cleavage at 100 nM after 24 hrs by immunoblotting method; type: functional, cell-based; method in brief: as §4
HeLa [27] = assay: Induction of monopolar mitotic spindles in human HeLa cells at 7.5 uM incubated for 18 hrs by indirect immunofluorescence microscopy; type: functional, cell-based; method in brief: as §3
HeLa [28] = assay: Induction of aberrant bipolar mitotic spindles in human HeLa cells at 7.5 uM incubated for 18 hrs by indirect immunofluorescence microscopy; type: functional, cell-based; method in brief: as §3
PC-3 [29] = assay: Induction of monopolar mitotic spindles in human PC3 cells at 7.5 uM incubated for 18 hrs by indirect immunofluorescence microscopy; type: functional, cell-based; method in brief: as §3
PC-3 [30] = assay: Induction of aberrant bipolar mitotic spindles in human PC3 cells at 7.5 uM incubated for 18 hrs by indirect immunofluorescence microscopy; type: functional, cell-based; method in brief: as §3
PC-3 [31] = assay: Induction of aberrant bipolar mitotic spindles in human PC3 cells at 10 uM incubated for 18 hrs by indirect immunofluorescence microscopy; type: functional, cell-based; method in brief: as §3
PC-3 [32] = assay: Induction of cell cycle arrest in human PC3 cells at 1.5 uM to 5 uM incubated for 18 hrs by flow cytometry method; type: functional, cell-based
Method in brief: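 PC-3 cells were treated with vehicle (DMSO) or compound for 18 h. Stained with Krishan's reagent (propidium iodide), and DNA content read by flow cytometry for cell cycle distribution.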

PC-3 [33] = assay: Induction of monopolar mitotic spindles in human PC3 cells at 10 uM incubated for 18 hrs by indirect immunofluorescence microscopy; type: functional, cell-based; method in brief: as §3
HeLa [34] = assay: Induction of monopolar mitotic spindles in human HeLa cells at 10 uM incubated for 18 hrs by indirect immunofluorescence microscopy; type: functional, cell-based; method in brief: as §3
HeLa [35] = assay: Induction of aberrant bipolar mitotic spindles in human HeLa cells at 10 uM incubated for 18 hrs by indirect immunofluorescence microscopy; type: functional, cell-based; method in brief: as §3
Tubulin (Sus scrofa) [36] = biological target: T1, Tubulin (Sus scrofa); assay: Inhibition of porcine tubulin polymerization at 10 to 100 uM incubated for 1 hr by turbidimetry; type: protein assay

SMILES | pIC50 (DU-145 [1]) | pIC50 (PC-3 [3]) | Ratio IC50 (SK-OV-3 [4]) | Activity (DU-145 [6]) | Activity (HeLa [7]) | pIC50 (A10) | pIC50 (SK-OV-3 [9]) | pIC50 (SK-OV-3 [10]) | inhibition [11] | inhibition (Tubulin (Sus scrofa) [13]) | inhibition (HeLa [14]) | inhibition [15] | inhibition (DU-145 [17]) | inhibition (DU-145 [19]) | pIC50 (HeLa [20]) | further results
C=C1C(=O)O[C@H]2[C@H]1[C@H](OC(=O)[C@@]1(C)O[C@H]1C)[C@@H](OC(C)=O)[C@@]1(C(=O)OC)C=CC=C(C)[C@H]21 | 6.74 | 6.17 | – | – | – | – | – | – | – | – | – | – | – | – | – | Ratio IC50 (DU-145 [2]): 3.7
C=C1C(=O)O[C@H]2[C@H]1[C@H](OC(=O)[C@@]1(C)O[C@H]1C)[C@H](OC(C)=O)/C(C(=O)OC)=C\C[C@@H](O)[C@]1(C)O[C@H]21 | 5.23 | 5.06 | 2.6 | Active | Active | 5.52 | 5.36 | 5.77 | inactive | Active | inactive | inactive | inactive | Dose-dependent effect | 5.42 | Activity (PC-3 [5]): Active; inhibition (DU-145 [8]): Active; Activity (HeLa [12]): Active; Activity (PC-3 [16]): Active; Activity (HeLa [18]): Active
CC[C@@H]1C(=O)N(C)c2cnc(Nc3ccc(C(=O)NC4CCN(C)CC4)cc3OC)nc2N1C1CCCC1 | – | – | – | – | – | – | – | – | – | – | – | – | – | – | – | inhibition (HeLa [21]): Active; inhibition (DU-145 [22]): Active; Activity (DU-145 [23]): Active; Activity (HeLa [24]): Active; Activity (PC-3 [25]): Active; Activity (HeLa [26]): Active
CC(=O)O[C@H]1C(=O)[C@@]2(C)[C@H]([C@H](OC(=O)c3ccccc3)[C@]3(O)C[C@H](OC(=O)[C@H](O)[C@@H](NC(=O)c4ccccc4)c4ccccc4)C(C)=C1C3(C)C)[C@]1(OC(C)=O)CO[C@@H]1C[C@@H]2O [PACLITAXEL] | 8.40 | 7.40 | 162.9 | – | – | – | 6.00 | 8.21 | – | – | – | – | – | – | 8.46 | –
C=C1C(=O)O[C@H]2[C@H]1[C@H](OC(=O)[C@@]1(C)O[C@H]1C)[C@H](OC(C)=O)/C(C(=O)OC)=C\[C@H]1O[C@H]1[C@]1(C)O[C@H]21 | 5.59 | 5.51 | 2.4 | Active | Active | 5.96 | 5.70 | 6.09 | inactive | Active | inactive | inactive | inactive | Dose-dependent effect | 5.72 | Activity (HeLa [27]): Active; Activity (HeLa [28]): Active; Activity (PC-3 [29]): Active; Activity (PC-3 [30]): Active
C=C1C(=O)O[C@H]2[C@H]1[C@H](OC(=O)[C@@]1(C)O[C@H]1C)[C@H](OC(C)=O)/C(C(=O)OC)=C\C=C/[C@]1(C)O[C@H]21 | 5.74 | 5.77 | 2.5 | Active | Active | 5.77 | 5.85 | 6.24 | inactive | – | inactive | inactive | inactive | Dose-dependent effect | 5.77 | Activity (PC-3 [31]): Active; Activity (PC-3 [32]): inactive; Activity (PC-3 [33]): Active; Activity (HeLa [34]): Active; Activity (HeLa [35]): Active; inhibition (Tubulin (Sus scrofa) [36]): Active
